Assay results reported in ChEMBL document CHEMBL3124854, “Synthesis and evaluation of antiproliferative activity of a novel series of hydroxychavicol analogs” (Eur J Med Chem, 2014).
pIC50: −log10 of the molar value.

Tests used:
[1] = tested on: HeLa; assay: Cytotoxicity against human HeLa cells assessed as growth inhibition after 48 hrs by MTT assay; assay type: functional, cell-based
Outline: (§1)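 MTT proliferation assay: 2 × 10³ cells per well seeded, 24 h incubation, then treated with analogs dissolved in DMSO and diluted in medium at […] for 48 h. Medium then replaced with fresh medium carrying MTT (5 mg/mL stock in PBS). IC50 taken as concentration inhibiting proliferation of 50% cells; SD between batches.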

[2] = tested on: PC-3; assay: Cytotoxicity against human PC3 cells assessed as growth inhibition after 48 hrs by MTT assay; assay type: functional, cell-based; details: PC-3, 48 h; outline: as §1

Work on CCC(OC(C)=O)c1ccc(OC(C)=O)c(OC(C)=O)c1 (stereo not given) yielded a pIC50 [1] of 4.28 and a pIC50 [2] of 4.38.
With COc1cc(CC(COC(C)=O)OC(C)=O)ccc1O (stereo not given) the pIC50 [1] was 4.22.
CC(=O)OC/C=C/c1ccc(OCc2ccccc2)c(OC(C)=O)c1 gave a pIC50 [1] of 4.38 and a pIC50 [2] of 4.42.
CCC(OC(C)=O)c1ccc(O)c(OC(C)=O)c1 (stereo not given) was tested, and the pIC50 [1] was 4.40 and the pIC50 [2] was 4.32.
CC(=O)OCCCc1ccc(O)c(O)c1 gave a pIC50 [1] of 4.66 and a pIC50 [2] of 4.08.
For CC(=O)OC/C=C/c1ccc(OCc2ccccc2)c(O)c1, the pIC50 [1] was 4.89 and the pIC50 [2] was 5.46.
C=CC(O)c1ccc(OCc2ccccc2)c(O)c1 (stereo not given) showed a pIC50 [1] of 4.12.
C=CCc1ccc(O)c(O)c1 [HYDROXYCHAVICOL] was tested, and the pIC50 [1] was 4.08 and the pIC50 [2] was 4.26.
C=CCOc1ccc(CC(COC(C)=O)OC(C)=O)cc1OC (stereo not given) was tested, and the pIC50 [1] was 4.02.
